# Laboratory results reported in ChEMBL document CHEMBL1949557, “Discovery of INCB3284, a Potent, Selective, and Orally Bioavailable hCCR2 Antagonist” (ACS Med Chem Lett, 2011).
# Experiments:
# [1] = molecular target: T1, C-C chemokine receptor type 2 (Homo sapiens, UniProt P41597); test: Displacement of [125I]MCP1 from CCR2 in human PBMC at 1 uM after 30 mins by gamma counter
# Target sequence in this assay (P41597 whole entry, looked up): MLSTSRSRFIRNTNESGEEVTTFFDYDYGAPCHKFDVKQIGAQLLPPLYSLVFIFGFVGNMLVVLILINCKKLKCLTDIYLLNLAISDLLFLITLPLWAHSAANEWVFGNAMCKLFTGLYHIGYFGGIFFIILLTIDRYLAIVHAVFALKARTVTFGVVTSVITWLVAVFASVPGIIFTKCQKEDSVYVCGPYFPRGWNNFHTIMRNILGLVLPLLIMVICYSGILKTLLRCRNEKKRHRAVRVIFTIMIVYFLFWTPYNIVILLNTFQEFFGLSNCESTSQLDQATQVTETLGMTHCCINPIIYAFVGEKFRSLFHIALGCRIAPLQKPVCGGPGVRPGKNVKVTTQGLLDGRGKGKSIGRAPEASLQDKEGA
# [2] = system: Mus musculus; test: Dose normalized AUC in mouse at 10 mg/kg, po; type: ADME, organism-based; design: dose 10 mg/kg, route oral; settings: in vivo
# Outline: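 Mouse oral PK screen by cassette dosing at 10 mg/kg, three animals per cassette. AUC is dose-normalized.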
# [3] = molecular target: T1, C-C chemokine receptor type 2; test: Displacement of [125I]MCP1 from CCR2 in human PBMC after 30 mins by gamma counter
# Target sequence in this assay (P41597 whole entry): as the sequence (P41597 whole entry, looked up) above
# [4] = molecular target: C-C chemokine receptor type 2 (Mus musculus, UniProt P51683); test: Displacement of [125I]MCP1 from mouse CCR2 after 30 mins by gamma counter
# Sequence of C-C chemokine receptor type 2 (Mus musculus, UniProt P51683) (P51683 whole entry): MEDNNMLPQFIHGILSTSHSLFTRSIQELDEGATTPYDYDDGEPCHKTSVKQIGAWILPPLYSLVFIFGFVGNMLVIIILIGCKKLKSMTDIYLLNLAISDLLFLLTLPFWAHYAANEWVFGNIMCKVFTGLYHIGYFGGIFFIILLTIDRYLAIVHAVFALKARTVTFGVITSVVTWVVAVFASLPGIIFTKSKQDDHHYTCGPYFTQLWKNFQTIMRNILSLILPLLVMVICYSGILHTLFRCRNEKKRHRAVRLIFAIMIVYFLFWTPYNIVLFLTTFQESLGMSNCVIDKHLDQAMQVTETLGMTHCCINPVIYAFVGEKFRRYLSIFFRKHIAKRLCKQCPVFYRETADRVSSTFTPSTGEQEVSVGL
Structure (SMILES),inhibition [1] [%],AUC/dose [2] [nM·h],IC50 [3] [nM],IC50 [4] [nM]
O=C(CNC(=O)c1cccc(C(F)(F)F)c1)N[C@@H]1CCN([C@H]2CC[C@](O)(c3ccncn3)CC2)C1,< 50,–,–,–
O=C(CNC(=O)c1cccc(C(F)(F)F)c1)N[C@@H]1CCN([C@H]2CC[C@](O)(c3ccncc3)CC2)C1 (mixture of isomers),< 50,–,–,–
O=C(CNC(=O)c1cccc(C(F)(F)F)c1)N[C@@H]1CCN([C@H]2CC[C@](O)(c3ncccn3)CC2)C1,< 50,–,–,–
O=C(CNC(=O)c1cccc(C(F)(F)F)c1)N[C@@H]1CCN([C@H]2CC[C@@](O)(c3cccnn3)CC2)C1,–,155,7.3,–
O=C(CNC(=O)c1cccc(C(F)(F)F)c1)N[C@@H]1CCN([C@H]2CC[C@@](O)(c3ccncn3)CC2)C1,–,930,7.8,–
O=C(CNC(=O)c1cccc(C(F)(F)F)c1)N[C@@H]1CCN([C@H]2CC[C@](O)(c3cccnn3)CC2)C1,< 50,–,–,–
CCOc1ccc([C@]2(O)CC[C@H](N3CC[C@@H](NC(=O)CNC(=O)c4cccc(C(F)(F)F)c4)C3)CC2)cn1,–,287,3.2,–
Cc1ccc([C@]2(O)CC[C@H](N3CC[C@H](NC(=O)CNC(=O)c4cccc(C(F)(F)F)c4)C3)CC2)cc1,–,–,> 1000,–
O=C(CNC(=O)c1cccc(C(F)(F)F)c1)N[C@@H]1CCN([C@H]2CC[C@](O)(c3ccccn3)CC2)C1,< 50,–,–,–
O=C(CNC(=O)c1cccc(C(F)(F)F)c1)N[C@@H]1CCN([C@H]2CC[C@@](O)(c3cncnc3)CC2)C1,–,–,14,–
O=C(CNC(=O)c1cccc(C(F)(F)F)c1)N[C@@H]1CCN([C@H]2CC[C@@](O)(c3ccccn3)CC2)C1,–,2812,3.2,–
O=C(CNC(=O)c1cccc(C(F)(F)F)c1)N[C@@H]1CCN([C@H]2CC[C@@](O)(c3ccncc3)CC2)C1,–,100,4.3,–
O=C(CNC(=O)c1cccc(C(F)(F)F)c1)N[C@@H]1CCN([C@H]2CC[C@](O)(c3cccnc3)CC2)C1,< 50,–,–,–
O=C(CNC(=O)c1cccc(C(F)(F)F)c1)N[C@@H]1CCN([C@H]2CC[C@@](O)(c3cnccn3)CC2)C1,–,1550,10.9,–
O=C(CNC(=O)c1cccc(C(F)(F)F)c1)N[C@@H]1CCN([C@H]2CC[C@@](O)(c3ncccn3)CC2)C1,–,1442,10.3,–
Cc1ccc([C@]2(O)CC[C@@H](N3CC[C@@H](NC(=O)CNC(=O)c4cccc(C(F)(F)F)c4)C3)CC2)cn1,< 50,–,–,–
Cc1ccc([C@]2(O)CC[C@H](N3CC[C@@H](NC(=O)CNC(=O)c4cccc(C(F)(F)F)c4)C3)CC2)cn1,–,127,2.4,–
O=C(CNC(=O)c1cccc(C(F)(F)F)c1)N[C@@H]1CCN([C@H]2CC[C@@](O)(c3ccnnc3)CC2)C1,–,80,4.9,–
COc1ccc([C@]2(O)CC[C@@H](N3CC[C@@H](NC(=O)CNC(=O)c4cccc(C(F)(F)F)c4)C3)CC2)cn1,< 50,–,–,–
O=C(CNC(=O)c1cccc(C(F)(F)F)c1)N[C@@H]1CCN([C@H]2CC[C@](O)(c3cnccn3)CC2)C1,< 50,–,–,–
O=C(CNC(=O)c1cccc(C(F)(F)F)c1)N[C@@H]1CCN([C@H]2CC[C@](O)(c3cncnc3)CC2)C1,< 50,–,–,–
Cc1ccc([C@]2(O)CC[C@H](N3CC[C@@H](NC(=O)CNC(=O)c4cccc(C(F)(F)F)c4)C3)CC2)cc1,–,–,1,18
O=C(CNC(=O)c1cccc(C(F)(F)F)c1)N[C@@H]1CCN([C@H]2CC[C@@](O)(c3cccnc3)CC2)C1,–,50,2.6,–
O=C(CNC(=O)c1cccc(C(F)(F)F)c1)N[C@@H]1CCN([C@H]2CC[C@](O)(c3ccnnc3)CC2)C1,< 50,–,–,–
CCOc1ccc([C@]2(O)CC[C@@H](N3CC[C@@H](NC(=O)CNC(=O)c4cccc(C(F)(F)F)c4)C3)CC2)cn1,< 50,–,–,–
